The values that follow come from ChEMBL document CHEMBL5674890, “Selective inhibition of CBP/p300 HAT by A-485 results in suppression of lipogenesis and hepatic gluconeogenesis” (Cell Death Dis, 2020).

The test system of assay [1] is Adipocyte. As to the kind of experiment: Inhibition of lipogenesis in mouse adipocytes isolated stromal vascular cells assessed as decrease in DGAT2 mRNA expression measured after 24 hrs by RT-qPCR assay. Type of assay: functional, cell-based. The procedure, abridged: (§1)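 Stromal vascular cells from inguinal WAT of C57BL/6 mice, grown in DMEM/F12 + 10% FBS at 37 °C, 10% CO2. At confluence, induced 48 h with 5 μg/ml insulin, 1 μM dexamethasone, 0.5 mM isobutylmethylxanthine, then 6 days in 5 μg/ml insulin; fully differentiated day 8. Mature adipocytes exposed to inhibitor 24 h. Total RNA by Trizol, SYBR Green RT-qPCR; protein by western blot.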
On the technique in general: Quantitative PCR measures a nucleic acid by following its amplification.

Assay [2] concerns Hepatocyte. Put plainly: Inhibition of lipogenesis in mouse primary hepatocytes assessed as increase in MCAD mRNA expression at 3 uM in presence of 100 nM insulin and 5 to 25 mM glucose measured after 18 hrs by RT-qPCR assay. Type of assay: functional, cell-based. A digest of the protocol:
(§2)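 Primary hepatocytes isolated from C57BL/6 mice by two-step perfusion. Cells incubated 18 h with 3 μM inhibitor, with 0 or 100 nM insulin and 5 or 25 mM glucose. Transcripts quantified by SYBR Green RT-qPCR after Trizol RNA extraction; proteins by western blot of lysates. Mean ± SEM.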

Assay [3] deals with Adipocyte. Put plainly: Inhibition of lipogenesis in mouse adipocytes isolated stromal vascular cells assessed as decrease in LPL mRNA expression measured after 24 hrs by RT-qPCR assay. The class given is functional, cell-based. The procedure, abridged:
as §1

Assay [4] concerns Mus musculus. Put plainly: Anti-obesity activity in C57BL/6 mouse supplemented with high fat diet assessed as effect on total lean mass at 20 mg/kg/day, ip administered for 1 week. The class given is functional, organism-based. As to conditions: time 1.0 weeks. The procedure, abridged:
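Male C57BL/6 mice fed high-fat diet for 14 weeks from 5 weeks of age, then ip 20 mg·kg−1·day−1 for 7 days. Body weight, EchoMRI lean/fat mass, and random or 16 h-fasted blood glucose recorded, as the line states.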

The test system of assay [5] is Hepatocyte. As to the kind of experiment: Inhibition of glucogenesis in mouse primary hepatocytes stimulated with 100 uM 8-Br-cAMP assessed as effect on PGC1alpha protein expression at 3 uM measured after 12 hrs by western blot analysis. Type of assay: functional, cell-based. A digest of the protocol: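 Primary mouse hepatocytes incubated 12 h with 3 μM compound and 100 μM 8-Br-cAMP. Lysates western blotted for FOXO1, C/EBPα or PGC1α. Three independent experiments.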
A general note: A western blot detects proteins with antibodies after separation by electrophoresis.

Assay [6] deals with Mus musculus. As to the kind of experiment: Anti-obesity activity in C57BL/6 mouse supplemented with high fat diet assessed as decrease in hepatic G6Pc mRNA expression level at 20 mg/kg/day, ip administered for 1 week measured by RT-qPCR assay. Type of assay: functional, organism-based. The settings on record: time 1.0 weeks. A digest of the protocol: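 Hepatic G6Pc mRNA in male C57BL/6 mice fed HFD for 14 weeks, then ip 20 mg·kg−1·day−1 for 7 days. Liver RNA extracted with Trizol; SYBR Green RT-qPCR.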

Assay [7] relates to Mus musculus. Put plainly: Inhibition of lipogenesis in C57BL/6 mouse supplemented with normal chow diet assessed as decrease in FAS protein expression at 20 mg/kg/day, ip administered for 1 week measured by western blot analysis. The class given is functional, organism-based. As to conditions: time 1.0 weeks. A digest of the protocol:
(§3)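 Eight-week-old male C57BL/6 mice on normal chow were given 20 mg·kg−1·day−1 ip daily for 7 days or vehicle. Epididymal WAT was collected. Lipogenic, adipogenic and fatty-acid-oxidation transcripts were quantified by Trizol extraction and SYBR Green RT-qPCR. FAS, ACC, PPARγ and C/EBPα protein were assessed by western blot. n = 5–9; mean ± SEM.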

Assay [8] deals with Mus musculus. Put plainly: Inhibition of lipogenesis in C57BL/6 mouse supplemented with normal chow diet assessed as decrease in ACC protein expression at 20 mg/kg/day, ip administered for 1 week measured by western blot analysis. Type of assay: functional, organism-based. As to conditions: time 1.0 weeks. A digest of the protocol: as §3
In assay [9] the test system is Mus musculus. Put plainly: Inhibition of hepatic lipogenesis in C57BL/6 mouse supplemented with normal chow diet assessed as decrease in total cholesterol level at 20 mg/kg/day, ip administered for 1 week. Type of assay: functional, organism-based. The settings on record: time 1.0 weeks. The procedure, abridged: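 Male C57BL/6 mice received ip A-485 at 20 mg·kg−1·day−1 for 7 days, versus vehicle. NCD mice were 8 weeks old. HFD mice had been on high-fat diet for 14 weeks from 5 weeks of age. Liver triglyceride and total cholesterol content was determined. n = 5–9; mean ± SEM.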

The subject of assay [10] is Mus musculus. Put plainly: Anti-obesity activity in C57BL/6 mouse supplemented with high fat diet assessed as improvement in glucose tolerance at 20 mg/kg/day, ip administered for 1 week measured by intraperitoneal glucose tolerance test. Type of assay: functional, organism-based. The settings on record: time 1.0 weeks. The procedure, abridged: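 High-fat diet mice (male C57BL/6, 14 weeks on HFD from 5 weeks of age), ip 20 mg·kg−1·day−1 for 7 days. 16 h fast, then glucose 2 g/kg body weight ip; blood glucose tracked during the test.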

Assay [11] deals with Mus musculus. As to the kind of experiment: Inhibition of lipogenesis in C57BL/6 mouse supplemented with normal chow diet assessed as decrease in SCD1 mRNA expression at 20 mg/kg/day, ip administered for 1 week measured by RT-qPCR assay. The class given is functional, organism-based. As to conditions: time 1.0 weeks. A digest of the protocol: as §3
For assay [12], the system named is Mus musculus. Put plainly: Inhibition of lipogenesis in C57BL/6 mouse supplemented with high-fat diet assessed as decrease in PPARgamma protein expression at 20 mg/kg/day, ip administered for 1 week measured measured by western blot analysis. As to conditions: time 1.0 weeks. The class given is functional, organism-based. A digest of the protocol:
(§4)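 Male C57BL/6 mice were fed high-fat diet for 14 weeks from 5 weeks of age, then injected ip with 20 mg·kg−1·day−1 for 7 days or given vehicle. Epididymal and inguinal WAT were weighed, examined by H&E, and analysed. Transcripts were measured by Trizol/SYBR Green RT-qPCR; proteins by western blot. n = 5–9; mean ± SEM.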

The test system of assay [13] is Hepatocyte. As to the kind of experiment: Inhibition of glucogenesis in mouse primary hepatocytes stimulated with 100 uM 8-Br-cAMP assessed as effect on pTORC2 protein expression at 3 uM measured after 1 hr by western blot analysis. The class given is functional, cell-based. A digest of the protocol:
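Primary hepatocytes from C57BL/6 mice, isolated by two-step perfusion, were co-treated with 3 μM A-485 and 100 μM 8-Br-cAMP for 1 h. Phospho-CREB, phospho-AMPK and phospho-TORC2 were detected by western blot of cell lysates. Three independent experiments; mean ± SEM.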

For assay [14], the system named is Hepatocyte. Put plainly: Inhibition of lipogenesis in mouse primary hepatocytes assessed as increase in FGF21 mRNA expression at 3 uM in presence of 100 nM insulin and 5 to 25 mM glucose measured after 18 hrs by RT-qPCR assay. Type of assay: functional, cell-based. The procedure, abridged: as §2
Assay [15] has as its system Mus musculus. Put plainly: Inhibition of hepatic lipogenesis in C57BL/6 mouse supplemented with normal chow diet assessed as effect on ACO mRNA expression at 20 mg/kg/day, ip administered for 1 week measured by RT-qPCR assay. The class given is functional, organism-based. As to conditions: time 1.0 weeks. The procedure, abridged: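 Normal-chow male C57BL/6 mice, 8 weeks old, were injected ip at 20 mg·kg−1·day−1 daily for 7 days or given vehicle. Liver RNA was extracted with Trizol, and fatty-acid-oxidation gene transcripts were quantified by SYBR Green RT-qPCR. n = 5–9; mean ± SEM.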

Assay [16] relates to Hepatocyte. Put plainly: Inhibition of glucogenesis in mouse primary hepatocytes stimulated with 100 uM 8-Br-cAMP assessed as decrease in glucose production at 3 uM measured after 24 hrs. Type of assay: functional, cell-based. The procedure, abridged:
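Two-step-perfusion primary mouse hepatocytes pretreated 16 h with 100 nM dexamethasone. Then incubated 24 h in glucose-free DMEM with 1 mM pyruvate, 10 mM lactate, 0.25% BSA, 100 μM 8-Br-cAMP and 3 μM test agent. Medium glucose measured colorimetrically. Mean ± SEM, three independent experiments.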

In assay [17] the test system is Mus musculus. As to the kind of experiment: Inhibition of lipogenesis in C57BL/6 mouse supplemented with high-fat diet assessed as decrease in adipocyte size of WAT at 20 mg/kg/day, ip administered for 1 week. The class given is functional, organism-based. The settings on record: time 1.0 weeks. A digest of the protocol: as §4

Structures are written as SMILES. Active and inactive are the calls of the source. The calls are words filed in the database; no cut-off is given here.

Turning to `CNC(=O)Nc1ccc2c(c1)CCS21OC(=O)N(CC(=O)N(Cc2ccc(F)cc2)[C@@H](C)C(F)(F)F)C1=O` (some centres not stated), the inhibition result in assay [1], in assay [2], in [3], in [7], in assay [8] and in assay [9] was “Active” in each case. Besides, the inhibition result in assay [11], in assay [12], in assay [14], in assay [16] and in [17] was “Active” each time. In [4], the result was inactive. The inhibition entry in [5], in assay [13] and in assay [15] was “inactive” throughout. Also, the result in assay [6] and in [10] was Active.
